# Results: ChEMBL document CHEMBL2034860, “Cytotoxic heterocyclic triterpenoids derived from betulin and betulinic acid” (Bioorg Med Chem, 2012)
# Key:
# CCRF-CEM [1] = experiment: Cytotoxicity against human CCRF-CEM cells after 72 hrs by MTT assay; type: functional, cell-based
# [2] = Solubility of the compound in water based media; type: physicochemical; settings: buffer
# CCRF-CEM [3] = experiment: Cytotoxicity against human daunorubicine resistant CEM cells after 72 hrs by MTT assay; type: functional, cell-based
# Procedure, shortened: (§1)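 Cells seeded at 2500–30,000 per well according to cell type and pre-incubated 24 h at 37 °C, 5% CO2. Four-fold dilutions of compounds dissolved in 10% DMSO were added at time zero, in quadruplicate, then incubated 72 h. MTT was added for a further 1–4 h and formazan dissolved in 10% aq SDS (pH 5.5) overnight at 37 °C. OD was read at 540 nm. Survival was taken as % of mean control OD, and IC50 was read from dose-response curves.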
# [4] = Therapeutic index, ratio of IC50 for human BJ cells to IC50 for paclitaxel-resistant human K562 cells; type: cell-based; settings: BJ cells versus paclitaxel-resistant K562 cells, read-out: Ratio IC50
# [5] = Therapeutic index, ratio of IC50 for human MRC5 cells to IC50 for human CCRF-CEM cells; type: cell-based; settings: MRC5 cells versus CCRF-CEM cells, read-out: Ratio IC50
# HCT-116 [6] = experiment: Cytotoxicity against human p53-deficient HCT116 cells after 72 hrs by MTT assay; type: functional, cell-based; settings: HCT-116, 72 h; procedure, shortened: as §1
# K562 [7] = experiment: Cytotoxicity against human paclitaxel resistant K562 cells after 72 hrs by MTT assay; type: functional, cell-based; settings: K562, 72 h; procedure, shortened: as §1
# A549 = experiment: Cytotoxicity against human A549 cells after 72 hrs by MTT assay; type: functional, cell-based; settings: A549, 72 h; procedure, shortened: as §1
# MRC5 = experiment: Cytotoxicity against human MRC5 cells after 72 hrs by MTT assay; type: cell-based; settings: MRC5, 72 h; procedure, shortened: as §1
# K562 [8] = experiment: Cytotoxicity against human K562 cells after 72 hrs by MTT assay; type: functional, cell-based; settings: K562, 72 h; procedure, shortened: as §1
# [9] = Therapeutic index, ratio of IC50 for human BJ cells to IC50 for human K562 cells; type: cell-based; settings: BJ cells versus K562 cells, read-out: Ratio IC50
# BJ = experiment: Cytotoxicity against human BJ cells after 72 hrs by MTT assay; type: cell-based; procedure, shortened: as §1
# HCT-116 [10] = experiment: Cytotoxicity against human HCT116 cells after 72 hrs by MTT assay; type: functional, cell-based; settings: HCT-116, 72 h; procedure, shortened: as §1
# [11] = Therapeutic index, ratio of IC50 for human BJ cells to IC50 for human CCRF-CEM cells; type: cell-based; settings: BJ cells versus CCRF-CEM cells, read-out: Ratio IC50
smiles,measurement,setting,value
CCOC(=O)C1=C(O)C(C)(C)[C@@H]2CC[C@]3(C)[C@H](CC[C@@H]4[C@H]5[C@H](C(C)C)CC[C@]5(C(=O)O)CC[C@]43C)[C@@]2(C)C1,IC50,CCRF-CEM [1],142 µM
CC1(C)CC[C@]23CC[C@]4(C)[C@H](CC[C@@H]5[C@@]6(C)Cc7c[nH]nc7C(C)(C)[C@@H]6CC[C@]54C)[C@H]2[C@H]1OC3,solubility,[2],Insoluble
same,IC50,CCRF-CEM [1],210 µM
CC(C)[C@@H]1CC[C@]2(C(=O)O)CC[C@]3(C)[C@H](CC[C@@H]4[C@@]5(C)CC(Br)(Br)C(=O)C(C)(C)[C@@H]5CC[C@]43C)[C@@H]12,IC50,CCRF-CEM [3],7 µM
same,selectivity ratio,[4],> 10
same,selectivity ratio,[5],8
same,IC50,HCT-116 [6],2.6 µM
same,IC50,K562 [7],1.1 µM
same,IC50,A549,8.4 µM
same,IC50,MRC5,8 µM
same,IC50,K562 [8],0.9 µM
same,selectivity ratio,[9],> 10
same,IC50,BJ,13.3 µM
same,IC50,CCRF-CEM [1],1 µM
same,IC50,HCT-116 [10],2.4 µM
same,selectivity ratio,[11],> 10
CC1(C)CC[C@]23CC[C@]4(C)[C@H](CC[C@@H]5[C@@]6(C)CC(Br)(Br)C(=O)C(C)(C)[C@@H]6CC[C@]54C)[C@H]2[C@H]1OC3,IC50,CCRF-CEM [1],> 250 µM
CC1(C)CC[C@]23CC[C@]4(C)[C@H](CC[C@@H]5[C@@]6(C)C/C(=C/O)C(=O)C(C)(C)[C@@H]6CC[C@]54C)[C@H]2[C@H]1OC3,IC50,CCRF-CEM [1],> 250 µM
C=C(C)[C@@H]1CC[C@]2(C(=O)O)CC[C@]3(C)[C@H](CC[C@@H]4[C@@]5(C)C/C(=C/O)C(=O)C(C)(C)[C@@H]5CC[C@]43C)[C@@H]12,IC50,CCRF-CEM [3],29.6 µM
same,selectivity ratio,[4],4.4
same,selectivity ratio,[5],8.5
same,IC50,HCT-116 [6],13.7 µM
same,IC50,K562 [7],12.7 µM
same,IC50,A549,17.6 µM
same,IC50,MRC5,29.9 µM
same,IC50,K562 [8],8.4 µM
same,selectivity ratio,[9],6.6
same,IC50,BJ,55.5 µM
same,IC50,CCRF-CEM [1],4 µM
same,IC50,HCT-116 [10],12.1 µM
same,selectivity ratio,[11],> 10
CC(C)[C@@H]1CC[C@]2(C(=O)O)CC[C@]3(C)[C@H](CC[C@@H]4[C@@]5(C)C/C(=C/O)C(=O)C(C)(C)[C@@H]5CC[C@]43C)[C@@H]12,IC50,CCRF-CEM [1],61 µM
CCOC(=O)C1=C(O)C(C)(C)[C@@H]2CC[C@]3(C)[C@H](CC[C@@H]4[C@H]5[C@H]6OC[C@@]5(CCC6(C)C)CC[C@]43C)[C@@]2(C)C1,IC50,CCRF-CEM [1],> 250 µM
C=C(C)[C@@H]1CC[C@]2(C(=O)O)CC[C@]3(C)[C@H](CC[C@@H]4[C@@]5(C)CC(C(=O)OCC)=C(O)C(C)(C)[C@@H]5CC[C@]43C)[C@@H]12,IC50,CCRF-CEM [1],161 µM
C=C(C)[C@@H]1CC[C@]2(C(=O)O)CC[C@]3(C)[C@H](CC[C@@H]4[C@@]5(C)Cc6c[nH]nc6C(C)(C)[C@@H]5CC[C@]43C)[C@@H]12,IC50,CCRF-CEM [3],10.4 µM
same,solubility,[2],Insoluble
same,IC50,HCT-116 [6],3.3 µM
same,IC50,K562 [7],3 µM
same,IC50,A549,5.2 µM
same,IC50,MRC5,14.1 µM
same,IC50,K562 [8],2.6 µM
same,IC50,BJ,35.8 µM
same,IC50,CCRF-CEM [1],3 µM
same,IC50,HCT-116 [10],4.5 µM
CC(C)[C@@H]1CC[C@]2(C(=O)O)CC[C@]3(C)[C@H](CC[C@@H]4[C@@]5(C)Cc6c[nH]nc6C(C)(C)[C@@H]5CC[C@]43C)[C@@H]12,IC50,CCRF-CEM [3],8.2 µM
same,solubility,[2],Insoluble
same,IC50,HCT-116 [6],2.8 µM
same,IC50,K562 [7],2.7 µM
same,IC50,A549,3.6 µM
same,IC50,MRC5,13.4 µM
same,IC50,K562 [8],3.5 µM
same,IC50,BJ,22.4 µM
same,IC50,CCRF-CEM [1],3 µM
same,IC50,HCT-116 [10],3.9 µM
CC1(C)CC[C@]23CC[C@]4(C)[C@H](CC[C@@H]5[C@@]6(C)Cc7cnn(-c8ccccc8)c7C(C)(C)[C@@H]6CC[C@]54C)[C@H]2[C@H]1OC3,solubility,[2],Insoluble
same,IC50,CCRF-CEM [1],250 µM
C=C(C)[C@@H]1CC[C@]2(C(=O)O)CC[C@]3(C)[C@H](CC[C@@H]4[C@@]5(C)Cc6cnn(-c7ccccc7)c6C(C)(C)[C@@H]5CC[C@]43C)[C@@H]12,solubility,[2],Insoluble
same,IC50,CCRF-CEM [1],31 µM
CC(C)[C@@H]1CC[C@]2(C(=O)O)CC[C@]3(C)[C@H](CC[C@@H]4[C@@]5(C)Cc6cnn(-c7ccccc7)c6C(C)(C)[C@@H]5CC[C@]43C)[C@@H]12,solubility,[2],Insoluble
same,IC50,CCRF-CEM [1],45 µM
CC1(C)CC[C@]23CC[C@]4(C)[C@H](CC[C@@H]5[C@@]6(C)Cc7c(n[nH]c7O)C(C)(C)[C@@H]6CC[C@]54C)[C@H]2[C@H]1OC3,solubility,[2],Insoluble
same,IC50,CCRF-CEM [1],33 µM
CC(C)[C@@H]1CC[C@]2(C(=O)O)CC[C@]3(C)[C@H](CC[C@@H]4[C@@]5(C)Cc6c(n[nH]c6O)C(C)(C)[C@@H]5CC[C@]43C)[C@@H]12,solubility,[2],Insoluble
same,IC50,CCRF-CEM [1],123 µM
CC1(C)CC[C@]23CC[C@]4(C)[C@H](CC[C@@H]5[C@@]6(C)Cc7conc7C(C)(C)[C@@H]6CC[C@]54C)[C@H]2[C@H]1OC3,solubility,[2],Insoluble
same,IC50,CCRF-CEM [1],> 250 µM
CC1(C)CC[C@]23CC[C@]4(C)[C@H](CC[C@@H]5[C@@]6(C)Cc7cnoc7C(C)(C)[C@@H]6CC[C@]54C)[C@H]2[C@H]1OC3,solubility,[2],Insoluble
same,IC50,CCRF-CEM [1],> 250 µM
CC1(C)CC[C@]23CC[C@]4(C)[C@H](CC[C@@H]5[C@@]6(C)Cc7sc(N)nc7C(C)(C)[C@@H]6CC[C@]54C)[C@H]2[C@H]1OC3,solubility,[2],Insoluble
same,IC50,CCRF-CEM [1],85 µM
CC(C)[C@@H]1CC[C@]2(C(=O)O)CC[C@]3(C)[C@H](CC[C@@H]4[C@@]5(C)Cc6sc(N)nc6C(C)(C)[C@@H]5CC[C@]43C)[C@@H]12,IC50,CCRF-CEM [3],11.2 µM
same,solubility,[2],Insoluble
same,IC50,HCT-116 [6],4.3 µM
same,IC50,K562 [7],6.9 µM
same,IC50,A549,7 µM
same,IC50,MRC5,15.7 µM
same,IC50,K562 [8],4.8 µM
same,IC50,BJ,24.9 µM
same,IC50,CCRF-CEM [1],3 µM
same,IC50,HCT-116 [10],5.1 µM
CC1(C)CC[C@]23CC[C@]4(C)[C@H](CC[C@@H]5[C@@]6(C)Cc7sc(Br)nc7C(C)(C)[C@@H]6CC[C@]54C)[C@H]2[C@H]1OC3,solubility,[2],Insoluble
same,IC50,CCRF-CEM [1],150 µM
CC(C)[C@@H]1CC[C@]2(C(=O)O)CC[C@]3(C)[C@H](CC[C@@H]4[C@@]5(C)Cc6sc(Br)nc6C(C)(C)[C@@H]5CC[C@]43C)[C@@H]12,solubility,[2],Insoluble
same,IC50,CCRF-CEM [1],11 µM
CC1(C)CC[C@]23CC[C@]4(C)[C@H](CC[C@@H]5[C@@]6(C)C=C(N7CCOCC7)C(=O)C(C)(C)[C@@H]6CC[C@]54C)[C@H]2[C@H]1OC3,IC50,CCRF-CEM [1],226 µM
CC1(C)CC[C@]23CC[C@]4(C)[C@H](CC[C@@H]5[C@@]6(C)C=C(O)C(=O)C(C)(C)[C@@H]6CC[C@]54C)[C@H]2[C@H]1OC3,IC50,CCRF-CEM [1],25 µM
CC(C)[C@@H]1CC[C@]2(C(=O)O)CC[C@]3(C)[C@H](CC[C@@H]4[C@@]5(C)CC(Br)C(=O)C(C)(C)[C@@H]5CC[C@]43C)[C@@H]12 (mixture of isomers),IC50,CCRF-CEM [3],11.4 µM
same,selectivity ratio,[4],> 10
same,selectivity ratio,[5],> 10
same,IC50,HCT-116 [6],4.1 µM
same,IC50,K562 [7],1.7 µM
same,IC50,A549,11.9 µM
same,IC50,MRC5,14.6 µM
same,IC50,K562 [8],1.6 µM
same,selectivity ratio,[9],> 10
same,IC50,BJ,17.8 µM
same,IC50,CCRF-CEM [1],1 µM
same,IC50,HCT-116 [10],4.3 µM
same,selectivity ratio,[11],> 10
CC1(C)CC[C@]23CC[C@]4(C)[C@H](CC[C@@H]5[C@@]6(C)CC(Br)C(=O)C(C)(C)[C@@H]6CC[C@]54C)[C@H]2[C@H]1OC3 (mixture of isomers),IC50,CCRF-CEM [1],> 250 µM
"C=C(C)[C@@H]1CC[C@]2(C(=O)O)CC[C@]3(C)[C@H](CC[C@@H]4[C@@]5(C)Cc6c(n[nH]c6O)C(C)(C)C5CC[C@]43C)[C@@H]12 (single isomer, unassigned)",solubility,[2],Insoluble
same,IC50,CCRF-CEM [1],22 µM
CC(C)[C@@H]1CC[C@]2(C(=O)O)CC[C@]3(C)[C@H](CC[C@@H]4[C@@]5(C)CCC(=O)C(C)(C)[C@@H]5CC[C@]43C)[C@@H]12 [DIHYDROBETULONIC ACID],IC50,CCRF-CEM [3],9.4 µM
same,IC50,HCT-116 [6],6.1 µM
same,IC50,K562 [7],4 µM
same,IC50,A549,5.9 µM
same,IC50,MRC5,11.7 µM
same,IC50,K562 [8],2.5 µM
same,IC50,BJ,22.6 µM
same,IC50,CCRF-CEM [1],4 µM
same,IC50,HCT-116 [10],4.1 µM
